Measured values reported in ChEMBL document CHEMBL4765436, “Discovery, structure-activity relationship study and biological evaluation of 2-thioureidothiophene-3-carboxylates as a novel class of C-X-C chemokine receptor 2 (CXCR2) antagonists” (Eur J Med Chem, 2020).
The source made the active and inactive calls. The calls are words filed in the database; no cut-off is given here.

Assays:
SK-OV-3 [1] = assay: Inhibition of colony formation in human SK-OV-3 cells at 8.9 to 20 uM incubated for 7 to 10 days in presence of doxorubicin by crystal violet staining based assay; type: functional, cell-based; settings: dose 8.9-20 µM, time 7-10 day
In short: (§1)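 Colony formation: cells were seeded at 300/well, attached overnight, then treated with compounds for 7-10 days until colonies formed in DMSO wells. Colonies were stained with 0.05% crystal violet for 30 min and washed with water.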

Translocator protein [2] = molecular target: T1, Translocator protein (Homo sapiens, UniProt P30536); assay: Inhibition of PBR (unknown origin) by radioligand binding assay
T1 sequence (P30536 whole entry): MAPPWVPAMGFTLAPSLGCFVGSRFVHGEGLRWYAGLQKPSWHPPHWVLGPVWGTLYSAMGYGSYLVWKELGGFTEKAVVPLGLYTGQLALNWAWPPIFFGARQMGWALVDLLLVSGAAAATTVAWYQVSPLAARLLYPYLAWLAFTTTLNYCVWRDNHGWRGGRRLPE
In short: (§2)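 Secondary radioligand binding assay determining equilibrium binding affinity (Ki).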

[3] = molecular target: T2, 5-hydroxytryptamine receptor 2B (Homo sapiens, UniProt P41595); assay: Inhibition of 5-HT2B (unknown origin) at 10 uM by radioligand binding assay relative to control
T2 sequence (P41595 whole entry): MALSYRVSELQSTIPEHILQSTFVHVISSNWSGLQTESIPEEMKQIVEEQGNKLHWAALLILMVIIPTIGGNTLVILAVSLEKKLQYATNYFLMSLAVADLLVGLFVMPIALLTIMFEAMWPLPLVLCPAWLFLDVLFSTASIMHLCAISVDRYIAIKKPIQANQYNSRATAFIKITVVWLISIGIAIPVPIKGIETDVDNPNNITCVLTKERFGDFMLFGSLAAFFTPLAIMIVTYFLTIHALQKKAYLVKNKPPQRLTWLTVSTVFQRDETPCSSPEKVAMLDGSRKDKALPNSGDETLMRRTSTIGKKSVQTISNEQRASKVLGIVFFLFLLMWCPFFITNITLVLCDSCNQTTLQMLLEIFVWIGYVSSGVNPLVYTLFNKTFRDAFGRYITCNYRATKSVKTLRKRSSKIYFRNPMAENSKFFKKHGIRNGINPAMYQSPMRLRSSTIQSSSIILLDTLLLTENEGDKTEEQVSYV
In short: (§3)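 Primary radioligand binding screen across 50 GPCRs at a single concentration of 10 μM. Compounds with ≥50% inhibition went on to secondary binding.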

[4] = molecular target: T3, Alpha-2A adrenergic receptor (Homo sapiens) (UniProt P08913); assay: Inhibition of alpha 2a-adrenergic receptor (unknown origin) at 10 uM by radioligand binding assay relative to control; in short: as §3
T3 sequence (whole entry): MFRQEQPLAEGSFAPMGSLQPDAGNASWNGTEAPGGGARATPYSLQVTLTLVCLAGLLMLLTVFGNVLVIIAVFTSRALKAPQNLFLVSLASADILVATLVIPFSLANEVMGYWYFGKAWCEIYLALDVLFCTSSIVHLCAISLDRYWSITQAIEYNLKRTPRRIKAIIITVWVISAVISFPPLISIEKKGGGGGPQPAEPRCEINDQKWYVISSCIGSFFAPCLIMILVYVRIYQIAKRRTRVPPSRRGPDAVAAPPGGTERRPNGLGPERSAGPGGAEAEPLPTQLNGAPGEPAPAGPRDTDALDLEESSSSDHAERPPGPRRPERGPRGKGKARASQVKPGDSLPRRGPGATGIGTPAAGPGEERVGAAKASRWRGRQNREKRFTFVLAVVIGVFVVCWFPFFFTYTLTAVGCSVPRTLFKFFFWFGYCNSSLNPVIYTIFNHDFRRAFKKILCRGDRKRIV

[5] = molecular target: T2, 5-hydroxytryptamine receptor 2B; assay: Inhibition of 5-HT2B (unknown origin) by radioligand binding assay; in short: as §2
Translocator protein [6] = molecular target: T1, Translocator protein; assay: Inhibition of PBR (unknown origin) at 10 uM by radioligand binding assay relative to control; in short: as §3
[7] = molecular target: T4, Alpha-2A adrenergic receptor (Homo sapiens, UniProt P08913); assay: Inhibition of alpha 2a-adrenergic receptor (unknown origin) by radioligand binding assay; in short: as §2
T4 sequence (P08913 whole entry): T3 sequence (whole entry)

[8] = molecular target: C-X-C chemokine receptor type 4 (Homo sapiens, UniProt P61073); assay: Antagonist activity at CXCR4 (unknown origin) expressed in U2OS cells cotransfected with beta-arrestin/TEV protease fusion protein and beta-lactamase assessed as inhibition of SDF1-alpha-induced beta arrestin2 recruitment preincubated for 30 mins followed by SDF1-alpha stimulation and measured after 5 hrs by FRET based fluorescence/Tango assay
Chain of C-X-C chemokine receptor type 4 (P61073 whole entry, the tested form may be a part): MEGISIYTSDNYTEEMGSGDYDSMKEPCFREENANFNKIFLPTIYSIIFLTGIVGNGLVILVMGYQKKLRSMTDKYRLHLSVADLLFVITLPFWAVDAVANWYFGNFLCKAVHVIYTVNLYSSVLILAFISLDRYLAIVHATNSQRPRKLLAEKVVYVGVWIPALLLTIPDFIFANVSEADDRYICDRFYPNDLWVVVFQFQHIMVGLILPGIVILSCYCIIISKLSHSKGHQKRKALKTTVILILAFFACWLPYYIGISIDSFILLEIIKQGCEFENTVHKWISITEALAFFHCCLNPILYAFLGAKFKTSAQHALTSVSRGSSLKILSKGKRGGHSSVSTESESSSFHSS

[9] = molecular target: T5, C-X-C chemokine receptor type 2 (Homo sapiens, UniProt P25025); assay: (§4) Antagonist activity at CXCR2 (unknown origin) expressed in U2OS cells cotransfected with beta-arrestin/TEV protease fusion protein and beta-lactamase assessed as inhibition of CXCL8-induced beta arrestin2 recruitment preincubated for 30 mins followed by CXCL8 stimulation and measured after 5 hrs by FRET based fluorescence/Tango assay; type: cell-based
T5 sequence (P25025 whole entry): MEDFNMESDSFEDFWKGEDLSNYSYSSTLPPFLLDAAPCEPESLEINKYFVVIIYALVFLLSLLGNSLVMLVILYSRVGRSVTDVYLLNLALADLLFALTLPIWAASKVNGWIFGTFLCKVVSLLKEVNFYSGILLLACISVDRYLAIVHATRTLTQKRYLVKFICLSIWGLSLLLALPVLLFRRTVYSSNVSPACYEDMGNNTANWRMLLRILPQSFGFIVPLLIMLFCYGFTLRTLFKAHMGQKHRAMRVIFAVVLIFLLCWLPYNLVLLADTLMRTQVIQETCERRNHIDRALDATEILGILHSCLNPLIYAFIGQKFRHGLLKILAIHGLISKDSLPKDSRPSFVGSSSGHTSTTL

[10] = molecular target: T6, C-X-C chemokine receptor type 2 (Homo sapiens) (UniProt P25025); assay: Antagonist activity at CXCR2 (unknown origin) expressed in HEK293T cells cotransfected with GFP assessed as inhibition of CXCL8-induced AKT phosphorylation at 10 to 30 uM post CXCL8 treatment by immunoblot assay; type: cell-based; settings: dose 10-30 µM
T6 sequence (whole entry): T5 sequence (P25025 whole entry)

[11] = molecular target: T6, C-X-C chemokine receptor type 2 (Homo sapiens); assay: Antagonist activity at CXCR2 (unknown origin) expressed in HEK293T cells cotransfected with GFP and p22F assessed as inhibition of CXCL8-reduced cAMP production at 10 uM incubated for 10 mins followed by CXCL8 stimulation and measured after 10 mins by luminescence based assay; type: functional, cell-based; settings: time 20.0 min
In short: (§5)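 293T-CXCR2-GFP-p22F cells express a cAMP-sensitive firefly luciferase. They were seeded at 30000 cells/well overnight in CO2-independent medium with 10% FBS, then incubated with 1% cAMP reagent for 2 h at 37 °C. Cells were pretreated with compound for 10 min, given CXCL8 (50 nM) for 10 min, then stimulated with forskolin (50 μM) until maximal signal (~80 min). Luminescence read-out.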

[12] = molecular target: T6, C-X-C chemokine receptor type 2 (Homo sapiens); assay: Antagonist activity at CXCR2 (unknown origin) expressed in HEK293T cells cotransfected with GFP assessed as inhibition of CXCL8-induced p38 phosphorylation at 10 to 30 uM post CXCL8 treatment by immunoblot assay; type: cell-based; settings: dose 10-30 µM
In short: (§6)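 293T-CXCR2-GFP cells (5 x 10^5/well) were attached overnight, treated with compounds and lysed in RIPA buffer with protease/phosphatase inhibitors. Lysates were normalized by BCA and resolved on 10% SDS-PAGE. Blots were probed overnight at 4 °C with antibodies (1:500-1:1000) to p-ERK1/2, p-JNK, p-cJUN or p-p38, then with a fluorescent secondary antibody, and imaged by infrared imaging.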

[13] = molecular target: T6, C-X-C chemokine receptor type 2 (Homo sapiens); assay: Antagonist activity at CXCR2 (unknown origin) expressed in HEK293T cells cotransfected with GFP assessed as inhibition of CXCL8-induced JNK phosphorylation at 10 to 30 uM post CXCL8 treatment by immunoblot assay; type: cell-based; settings: dose 10-30 µM; in short: as §6
[14] = molecular target: T6, C-X-C chemokine receptor type 2 (Homo sapiens); assay: Antagonist activity at CXCR2 (unknown origin) expressed in HEK293T cells cotransfected with GFP assessed as inhibition of CXCL8-induced ERK1/2 phosphorylation pretreated at 10 to 30 uM followed by treated with CXCL8 by immunoblot assay; type: cell-based; settings: dose 10-30 µM; in short: as §6
[15] = molecular target: T6, C-X-C chemokine receptor type 2 (Homo sapiens); assay: as §4, with “recruitment at 10 uM” for “recruitment”, “assay relative to control” for “assay”; type: cell-based
In short: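 Tango assay: CXCR2-bla or CXCR4-bla U2OS cells were seeded at 11000/well for 24 h in DMEM with 1% dialyzed FBS. Cells were pretreated with inhibitor for 30 min, then given CXCL8 (12 nM; CXCR2) or SDF-1α (60 nM; CXCR4) for 5 h at 37 °C. […] IC50 is the mean±SD of ≥3 independent experiments.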

[16] = molecular target: T6, C-X-C chemokine receptor type 2 (Homo sapiens); assay: Antagonist activity at CXCR2 (unknown origin) expressed in HEK293T cells cotransfected with GFP and p22F assessed as inhibition of […] at 30 uM incubated at 37 degC for 30 min and at room temperature for 30 min by fluorescence based assay; type: functional, cell-based; settings: time 60.0 min
In short: (§7)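 293T-CXCR2-GFP cells were seeded at 30000 cells/well and loaded next day with Fluo-4 NW dye plus probenecid ([…] final). Loading was 30 min at 37 °C, then 30 min at room temperature, protected from light. Compound and CXCL8 (300 nM, by injector) were added. Fluorescence was read immediately (ex 490/em 535 nm) and normalized to the pre-stimulation baseline.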

U2OS = assay: Antimigratory activity against human U2OS cells overexpressing CXCR2/bla assessed as reduction in CXCL8-mediated wound closure at 10 uM incubated for 20 mins followed by CXCL8 stimulation and measured after 24 hrs by Giemsa staining based scratch wound healing assay; type: functional, cell-based; settings: time 24.3 hrs
In short: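 CXCR2-bla U2OS cells were seeded at 35000/well in DMEM with 1% FBS overnight and scratched with a pipette tip. Compounds (10 μM) were added for 20 min, then CXCL8 (60 nM) for 24 h; unstimulated wells served as control. Cells were methanol-fixed, Giemsa-stained and imaged by transmitted light. Two independent experiments were run in duplicate.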

[17] = molecular target: T6, C-X-C chemokine receptor type 2 (Homo sapiens); assay: Antagonist activity at CXCR2 (unknown origin) expressed in HEK293T cells cotransfected with GFP assessed as inhibition of CXCL8-induced cJUN phosphorylation at 10 to 30 uM post CXCL8 treatment by immunoblot assay; type: cell-based; settings: dose 10-30 µM; in short: as §6
SK-OV-3 [18] = assay: Inhibition of colony formation in human SK-OV-3 cells at 38 nM incubated for 7 to 10 days by crystal violet staining based assay; type: functional, cell-based; settings: time 7-10 day; in short: as §1
[19] = molecular target: T5, C-X-C chemokine receptor type 2; assay: Inhibition of CXCR2 (unknown origin) expressed in HEK293T cells cotransfected with GFP-p22F assessed as reduction in IL-8-induced cAMP incubated for 10 mins followed by IL-8 stimulation and measured after 10 mins by luminescence based assay; type: functional, cell-based; in short: as §5
[20] = molecular target: T6, C-X-C chemokine receptor type 2 (Homo sapiens); assay: Antagonist activity at CXCR2 (unknown origin) expressed in HEK293T cells cotransfected with GFP assessed as inhibition of CXCL8-induced JNK phosphorylation at 10 uM post CXCL8 treatment by immunoblot assay; type: cell-based; in short: as §6
[21] = molecular target: T6, C-X-C chemokine receptor type 2 (Homo sapiens); assay: Antagonist activity at CXCR2 (unknown origin) expressed in HEK293T cells cotransfected with GFP assessed as inhibition of CXCL8-induced p38 phosphorylation at 10 uM post CXCL8 treatment by immunoblot assay; type: cell-based; in short: as §6
[22] = molecular target: T6, C-X-C chemokine receptor type 2 (Homo sapiens); assay: Antagonist activity at CXCR2 (unknown origin) expressed in HEK293T cells cotransfected with GFP and p22F assessed as inhibition of […] at 15 uM incubated at 37 degC for 30 min and at room temperature for 30 min by fluorescence based assay; type: functional, cell-based; settings: filed as antagonist, time 60.0 min; in short: as §7
[23] = molecular target: T6, C-X-C chemokine receptor type 2 (Homo sapiens); assay: Antagonist activity at CXCR2 (unknown origin) expressed in HEK293T cells cotransfected with GFP assessed as inhibition of CXCL8-induced cJUN phosphorylation at 10 uM post CXCL8 treatment by immunoblot assay; type: cell-based; in short: as §6
[24] = molecular target: T6, C-X-C chemokine receptor type 2 (Homo sapiens); assay: Antagonist activity at CXCR2 (unknown origin) expressed in HEK293T cells cotransfected with GFP assessed as inhibition of CXCL8-induced AKT phosphorylation at 10 uM post CXCL8 treatment by immunoblot assay; type: cell-based
[25] = molecular target: T6, C-X-C chemokine receptor type 2 (Homo sapiens); assay: Antagonist activity at CXCR2 (unknown origin) expressed in HEK293T cells cotransfected with GFP assessed as inhibition of CXCL8-induced ERK1/2 phosphorylation pretreated at 10 uM followed by treated with CXCL8 by immunoblot assay; type: cell-based; settings: filed as antagonist; in short: as §6
[26] = molecular target: T6, C-X-C chemokine receptor type 2 (Homo sapiens); assay: Antagonist activity at CXCR2 (unknown origin) expressed in HEK293T cells cotransfected with GFP and p22F assessed as inhibition of CXCL8-reduced cAMP production at 5 uM incubated for 10 mins followed by CXCL8 stimulation and measured after 10 mins by luminescence based assay; type: functional, cell-based; settings: filed as antagonist, time 20.0 min; in short: as §5

## CC1COCc2sc(NC(=S)Nc3ccccc3)c(C(=O)OC(C)(C)C)c21 (centres undefined)
SK-OV-3 [1]
  inhibition: Active
Translocator protein [2]
  Ki: 4 µM
[3]
  inhibition: 58%
[4]
  inhibition: 55.2%
[5]
  Ki: > 10 µM
Translocator protein [6]
  inhibition: 63.1%
[7]
  Ki: > 10 µM
[8]
  IC50: > 15 µM
[9]
  IC50: 1.7 µM

## CC(C)(C)OC(=O)c1c(NC(=S)Nc2ccc(F)cc2)sc2c1CCOC2
[10]
  Activity: inactive
[11]
  Activity: inactive
SK-OV-3 [1]
  inhibition: Active
[12]
  Activity: inactive
[13]
  Activity: inactive
[14]; filed as antagonist
  Activity: Active
[15]
  inhibition: 87%
[16]
  Activity: inactive
U2OS
  inhibition: Active
[17]
  Activity: inactive
[8]
  IC50: > 30 µM
[9]
  IC50: 1.1 µM

## COc1cccc2c1C(=O)c1c(O)c3c(c(O)c1C2=O)C[C@@](O)(C(=O)CO)C[C@@H]3O[C@H]1C[C@H](N)[C@H](O)[C@H](C)O1
SK-OV-3 [18]
  inhibition: inactive

## CSc1nnc2n(-c3ccccc3)c(=O)c3c4c(sc3n12)CCC[C@H]4C
[11]; filed as antagonist
  Activity: Active
[14]
  Activity: inactive
[19]
  IC50: 7.79 µM
[16]
  Activity: inactive

## N#Cc1ccc(NC(=O)Nc2ccccc2Br)c2nn[nH]c12
[20]
  Activity: inactive
[21]
  Activity: inactive
[22]
  Activity: Active
[23]
  Activity: inactive
[24]
  Activity: inactive
U2OS
  inhibition: Active
[25]
  Activity: Active
[26]
  Activity: Active
